The results in this text go back to ChEMBL document CHEMBL4002602, “Design, Synthesis of Novel, Potent, Selective, Orally Bioavailable Adenosine A2A Receptor Antagonists and Their Biological Evaluation” (J Med Chem, 2017).

The source made the active and inactive calls. The calls are words filed in the database; no cut-off is given here. Some results are limits rather than exact numbers.

For data set [1], the target named is T1, Adenosine receptor A2a (Homo sapiens, UniProt P29274). The experiment in a line: Displacement of [3H]ZM241385 from human adenosine A2A receptor expressed in HEK293 cell membranes measured after 90 mins. In outline:
(§1)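 Competition binding on membranes from HEK-293 cells overexpressing human A1, A2A, A2B or A3, washed with ADA. Radioligands: [3H]-DPCPX 1 nM (A1), [3H]ZM241385 1 nM (A2A), [3H]-MRS-1754 1.6 nM (A2B), [3H]-HEMADO 2 nM (A3). Buffer was 50 mM Tris with EDTA and ADA; MgCl2 10 mM for A2A/A3; A2B at pH 6.5 with 5 mM MgCl2. Incubation 90 min at room temperature, then filtration. Nonspecific binding defined by NECA 100 μM. Ki values: mean of two experiments, triplicate points.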

Data set [2] deals with T2, Adenosine receptor A1 (Homo sapiens) (UniProt P30542).
T2 sequence (whole entry): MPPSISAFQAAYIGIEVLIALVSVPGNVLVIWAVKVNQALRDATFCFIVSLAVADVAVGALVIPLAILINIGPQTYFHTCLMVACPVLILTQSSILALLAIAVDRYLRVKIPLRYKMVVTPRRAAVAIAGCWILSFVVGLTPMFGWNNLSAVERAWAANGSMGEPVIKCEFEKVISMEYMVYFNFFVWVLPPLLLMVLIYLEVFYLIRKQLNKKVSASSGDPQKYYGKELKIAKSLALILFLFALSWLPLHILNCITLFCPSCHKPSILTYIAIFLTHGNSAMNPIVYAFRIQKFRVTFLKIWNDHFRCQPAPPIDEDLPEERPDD
The experiment in a line: Displacement of [3H]-DPCPX from human adenosine A1 receptor expressed in HEK293 cell membranes at 1 uM measured after 90 mins relative to control. On the technique in general: Displacement assays read how much labelled ligand stays bound in the presence of the test substance.

In data set [3] the target is T3, Adenosine receptor A2b (Homo sapiens) (UniProt P29275).
T3 sequence (whole entry): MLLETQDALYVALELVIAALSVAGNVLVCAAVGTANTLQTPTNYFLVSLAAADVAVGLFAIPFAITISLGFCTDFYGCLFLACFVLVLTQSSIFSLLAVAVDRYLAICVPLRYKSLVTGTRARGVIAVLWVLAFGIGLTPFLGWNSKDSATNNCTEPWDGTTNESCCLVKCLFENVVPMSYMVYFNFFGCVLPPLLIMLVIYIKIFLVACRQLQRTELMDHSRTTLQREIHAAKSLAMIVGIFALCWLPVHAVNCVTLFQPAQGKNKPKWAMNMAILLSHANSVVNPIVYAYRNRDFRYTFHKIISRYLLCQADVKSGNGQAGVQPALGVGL
In words: Displacement of [3H]-MRS-1754 from human adenosine A2B receptor expressed in HEK293 cell membranes at 1 uM measured after 90 mins relative to control.

The target of data set [4] is T4, Adenosine receptor A3 (Homo sapiens) (UniProt P0DMS8).
T4 sequence (whole entry): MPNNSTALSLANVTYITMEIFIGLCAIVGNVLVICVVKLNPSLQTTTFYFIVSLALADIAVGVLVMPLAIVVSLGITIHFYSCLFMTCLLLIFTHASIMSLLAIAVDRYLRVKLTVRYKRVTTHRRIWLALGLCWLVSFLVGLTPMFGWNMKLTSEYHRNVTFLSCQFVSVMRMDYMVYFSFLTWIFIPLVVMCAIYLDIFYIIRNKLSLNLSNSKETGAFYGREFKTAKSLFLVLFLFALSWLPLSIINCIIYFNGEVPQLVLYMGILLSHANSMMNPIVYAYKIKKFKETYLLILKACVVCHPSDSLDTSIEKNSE
The experiment in a line: Displacement of [3H]-HEMADO from human adenosine A3 receptor expressed in HEK293 cell membranes at 1 uM measured after 90 mins relative to control.

Data set [5] has as its system Liver. In words: Metabolic stability in rat liver microsomes assessed as metabolic rate at 1 uM preincubated for 5 mins followed by addition of NADPH measured after 3 to 30 mins by LC-MS/MS analysis. In kind it is ADME, microsome.
Data set [6] concerns Liver. In words: Metabolic stability in human liver microsomes assessed as metabolic rate at 1 uM preincubated for 5 mins followed by addition of NADPH measured after 3 to 30 mins by LC-MS/MS analysis. In kind it is ADME, microsome.
For data set [7], the target named is T1, Adenosine receptor A2a. In words: Antagonist activity at human adenosine A2A receptor expressed in HEK293 cell membranes assessed as decrease in CGS-21680-induced cAMP level pretreated for 15 mins followed by agonist addition for 30 mins.
In data set [8] the target is T5, Adenosine receptor A1 (Homo sapiens, UniProt P30542).
T5 sequence (P30542 whole entry): T2 sequence (whole entry)
In words: Displacement of [3H]-DPCPX from human adenosine A1 receptor expressed in HEK293 cell membranes measured after 90 mins. In outline: as §1

Data set [9] has as its target T6, Adenosine receptor A2b (Homo sapiens, UniProt P29275).
T6 sequence (P29275 whole entry): T3 sequence (whole entry)
In words: Displacement of [3H]-MRS-1754 from human adenosine A2B receptor expressed in HEK293 cell membranes measured after 90 mins.

Data set [10] deals with T5, Adenosine receptor A1. The experiment in a line: Antagonist activity at human adenosine A1 receptor expressed in HEK293 cell membranes assessed as decrease in CPA/forskolin-induced cAMP level pretreated for 15 mins followed by agonist addition for 15 mins and subsequent forskolin stimulation measured after 30 mins. In kind it is functional, cell-based. In outline:
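HTRF cAMP assay in overnight-seeded HEK cells expressing human A1, A2A or A2B, pretreated with ADA 1 U/ml for 90 min at 37 °C. Cells were given compound at increasing concentrations for 15 min, then agonist at room temperature in incomplete DMEM with ADA: CPA 1 nM, 15 min (A1); CGS-21680 10 nM, 30 min (A2A); NECA 70 nM, 15 min (A2B). Rolipram 20 μM for A1 and A2A; forskolin 30 min for A1 only. 12 concentrations, triplicates; IC50/Ki by curve fitting.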
On the technique in general: Cyclic AMP is a second messenger, typically raised through Gs and lowered through Gi signalling.

The target in data set [11] is T6, Adenosine receptor A2b. The experiment in a line: Antagonist activity at human adenosine A2B receptor expressed in HEK293 cell membranes assessed as decrease in NECA/forskolin-induced cAMP level pretreated for 15 mins followed by agonist addition for 15 mins and subsequent forskolin stimulation measured after 30 mins. In kind it is functional, cell-based.
Data set [12] concerns the target T4, Adenosine receptor A3 (Homo sapiens). The experiment in a line: Displacement of [3H]-HEMADO from human adenosine A3 receptor expressed in HEK293 cell membranes at 30 uM measured after 90 mins.

The Ki is the equilibrium dissociation constant of an inhibitor or competing ligand from its target. Usually inhibition stands for the share of the control response that was lost under treatment. A lower inhibition goes with a response near the control.

T1 sequence (P29274 whole entry): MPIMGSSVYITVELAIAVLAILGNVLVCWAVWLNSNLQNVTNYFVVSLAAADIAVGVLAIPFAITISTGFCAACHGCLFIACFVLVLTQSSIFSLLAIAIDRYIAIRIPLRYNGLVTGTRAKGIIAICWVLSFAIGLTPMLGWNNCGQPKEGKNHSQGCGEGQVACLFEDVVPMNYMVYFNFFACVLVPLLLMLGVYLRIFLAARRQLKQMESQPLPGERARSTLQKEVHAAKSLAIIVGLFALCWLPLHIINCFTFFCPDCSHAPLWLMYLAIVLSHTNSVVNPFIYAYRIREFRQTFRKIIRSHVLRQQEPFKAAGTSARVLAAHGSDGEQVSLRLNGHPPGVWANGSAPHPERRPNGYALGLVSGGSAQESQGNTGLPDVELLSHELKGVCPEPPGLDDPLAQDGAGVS

In turn, `COc1ccc(N2CCOCC2)c2sc(NC(=O)C(C)(C)Oc3ccc(C(C)(C)C)cc3)nc12` had a Ki in data set [1] of 500 nM.

For the molecule `COc1ccc(N2CCOCC2)c2sc(NC(=O)C(C)(C)Oc3ccc(C(F)(F)F)cc3)nc12`, the Ki in [1] was 76 nM.

Molecule `COc1cccc(OC(C)(C)C(=O)Nc2nc3c(OC)cnc(N4CCOCC4)c3s2)c1` registered a Ki in [1] of 42 nM.

`CCC1(O)CCC(C)(C(=O)Nc2nc3c(OC)ccc(N4CCOCC4)c3s2)CC1` (stereo not given): in data set [1], the Ki amounted to 25 nM.

Regarding `COc1cnc(N2CCOCC2)c2sc(NC(=O)C(C)(C)Oc3ccc4c(c3)OCO4)nc12`, the inhibition constant (Ki) in data set [1] was 42 nM.

For the molecule `COc1cnc(N2CCOCC2)c2sc(NC(=O)C(C)(C)Oc3ccc(F)c(F)c3)nc12`, the Ki in data set [1] stood at 12 nM; in data set [7], 24 nM. For the same molecule, the inhibition in data set [2] came out at 50%; in [3], 42%; in data set [4], 47%. Further, the values for the Drug metabolism in data set [5] and in [6] were 0.03 nmol/min/mg and 0.05 nmol/min/mg, respectively.

For `COc1ccc(N2CCOCC2)c2sc(NC(=O)C(C)(C)Oc3ccc(F)cc3F)nc12`, the Ki in [1] worked out at 7 nM; in [7] it was 2.6 nM. Further, the inhibition was 33% in data set [2], 0% in [3] and 21% in [4]. Besides, the results for the Drug metabolism in data set [5] and in data set [6] were 0.07 nmol/min/mg and 0.11 nmol/min/mg, respectively.

`COc1cnc(N2CCOCC2)c2sc(NC(=O)C(C)(C)Oc3ccccc3F)nc12` displayed a Ki in data set [1] of 21 nM.

`COc1cnc(N2CCOCC2)c2sc(NC(=O)C(C)(C)Oc3cccc(F)c3)nc12`: the Ki in [1] came out at 14 nM; in data set [7], 4.7 nM. The inhibition amounted to 90% in data set [2], 42% in data set [3] and 94% in [4]. Also, the Drug metabolism is < 0.02 nmol/min/mg in [5] and < 0.04 nmol/min/mg in data set [6].

In turn, `COc1ccc(N2CCOCC2)c2sc(NC(=O)C(C)(C)Oc3ccc(Cl)cc3)nc12` had a Ki in [1] of 51 nM.

On to `COCCOc1cccc(OC(C)(C)C(=O)Nc2nc3c(OC)ccc(N4CCOCC4)c3s2)c1`, for which the inhibition constant Ki in data set [1] stood at 22 nM. The inhibition was determined as 34% in [2], 38% in data set [3] and 20% in data set [4].

Take `COc1ccc(N2CCOCC2)c2sc(NC(=O)C(C)(C)Oc3ccc(C)cc3)nc12`: the Ki in [1] is 5.4 nM; in [7] it was 8.3 nM. The inhibition was 7% in [2], 14% in [3] and 5% in [4]. The Drug metabolism in data set [5] was 0.1 nmol/min/mg; in data set [6], 0.09 nmol/min/mg.

Turning to `COc1cnc(N2CCOCC2)c2sc(NC(=O)C(C)(C)Oc3c(F)cccc3F)nc12`, the values for the Ki in data set [1] and in [7] were 15 nM and 26.5 nM, respectively. The inhibition came out at 33% in data set [2], 42% in data set [3] and 48% in data set [4]. For the same molecule, the Drug metabolism in [5] was determined as 0.05 nmol/min/mg; in [6] it was 0.11 nmol/min/mg.

Take `COc1cnc(N2CCOCC2)c2sc(NC(=O)C(C)(C)Oc3ccc(C)cc3)nc12`: in data set [1], the Ki stood at 55 nM.

In the case of `COc1cnc(N2CCOCC2)c2sc(NC(=O)C(C)(C)Oc3ccc(F)cc3F)nc12`, the values for the Ki in [1] and in data set [7] were 13 nM and 13.5 nM, respectively. Further, the inhibition in data set [2] turned out to be 39%; in data set [3], 11%; in data set [4], 47%. In addition, the Drug metabolism is given as < 0.01 nmol/min/mg in [5] and < 0.03 nmol/min/mg in data set [6].

`COCCOc1cccc(OC(C)(C)C(=O)Nc2nc3c(OC)cnc(N4CCOCC4)c3s2)c1`: the values for the Ki in [1] and in data set [7] were 14 nM and 28 nM, respectively. Also, the results for the inhibition in data set [2], in data set [3] and in data set [4] were 38%, 23% and 41%, respectively. In addition, the Drug metabolism in data set [5] worked out at 0.05 nmol/min/mg; in [6] it was 0.1 nmol/min/mg.

In [1], `COc1cnc(N2CCOCC2)c2sc(NC(=O)C(C)(C)Oc3ccc(Cl)cc3)nc12` gave a Ki of 29 nM.

`COc1ccc(N2CCOCC2)c2sc(NC(=O)C(C)(C)Oc3ccc(C#N)cc3)nc12` came in with a Ki in data set [1] of 58 nM.

Turning to `COc1ccc(OC(C)(C)C(=O)Nc2nc3c(OC)ccc(N4CCOCC4)c3s2)cc1OC`, the Ki in data set [1] was 19 nM; in data set [7], 1.8 nM. Moreover, the inhibition in data set [2] was determined as 0%; in data set [3], 25%; in data set [4], 0%. Besides, the Drug metabolism in [5] is on record as 0.11 nmol/min/mg; in data set [6], 0.06 nmol/min/mg.

In the case of `COc1ccc(N2CCOCC2)c2sc(NC(=O)C3(C)CCC(O)CC3)nc12` (stereo not given), the Ki worked out at 5.9 nM in data set [1]; 90 nM in data set [8]; 23 nM in [9]; 41.8 nM in data set [10]; 1000 nM in data set [11]; 1.1 nM in data set [7]. Besides, the outcome in data set [12] was inactive.

Regarding `COc1ccc(N2CCOCC2)c2sc(NC(=O)C(C)(C)Oc3c(F)cccc3F)nc12`, the Ki in [1] amounted to 8 nM; in data set [7], 1 nM. Further, the inhibition is 37% in data set [2], 19% in data set [3] and 10% in [4]. Besides, the Drug metabolism was determined as 0.09 nmol/min/mg in [5] and 0.16 nmol/min/mg in [6].

Turning to `COc1ccc(N2CCOCC2)c2sc(NC(=O)C(C)(C)Oc3cccc(F)c3)nc12`, the figures for the Ki in data set [1] and in data set [7] were 2.8 nM and 0.95 nM, respectively. In addition, the results for the inhibition in [2], in [3] and in [4] were 52%, 36% and 20%, respectively. Moreover, the Drug metabolism was determined as 0.1 nmol/min/mg in data set [5] and 0.08 nmol/min/mg in data set [6].

As for `COc1ccc(N2CCOCC2)c2sc(NC(=O)C3(C)CCC(O)(C(C)C)CC3)nc12` (stereo not given), the figures for the Ki in data set [1] and in [7] were 17 nM and 2.1 nM, respectively.

`COc1cnc(N2CCOCC2)c2sc(NC(=O)C(C)(C)Oc3cccc(C(F)(F)F)c3)nc12` came in with a Ki in data set [1] of 24 nM.

On to `COc1ccc(N2CCOCC2)c2sc(NC(=O)C(C)(C)Oc3ccc4c(c3)OCO4)nc12`, for which the inhibitory constant (Ki) was 17 nM in data set [1] and 2.1 nM in [7]. Also, the inhibition amounted to 0% in data set [2], 0% in [3] and 29% in data set [4]. In addition, the Drug metabolism in [5] is reported as 0.05 nmol/min/mg.
